Screens: PubChem BioAssay, Broad Institute
DENV2 CPE rescue: inhibitors of DENV2 cytopathic effect | hit rate 1.7% among 350,000 | CPE inhibition, % at 9.99 µM | DENV2-infected cells, cytopathic effect rescue, plate reader; in the data active = CPE inhibition above about 20%, passing the limit was not always enough; inconclusive = no clear call, values can overlap the other calls; tested in BHK-21 cells
E-selectin induc: induces E-selectin expression in human endothelial cells; P16581; activation, % at 7.58 µM; hit rate 0.37% among 260,000; AID 686992; HUVEC E-selectin immunofluorescence imaging; normalized: neutral wells 0, TNF-alpha wells 100;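 active = mean E-selectin-positive cell signal at least 10% of the positive control, reached in at least 60% of replicates, without over 20% cell loss; inconclusive = no rule given, readout overlaps actives, possibly toxicity-flagged; inactive = the rest, including those meeting only one limit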
Target sequence (P16581 whole entry, looked up): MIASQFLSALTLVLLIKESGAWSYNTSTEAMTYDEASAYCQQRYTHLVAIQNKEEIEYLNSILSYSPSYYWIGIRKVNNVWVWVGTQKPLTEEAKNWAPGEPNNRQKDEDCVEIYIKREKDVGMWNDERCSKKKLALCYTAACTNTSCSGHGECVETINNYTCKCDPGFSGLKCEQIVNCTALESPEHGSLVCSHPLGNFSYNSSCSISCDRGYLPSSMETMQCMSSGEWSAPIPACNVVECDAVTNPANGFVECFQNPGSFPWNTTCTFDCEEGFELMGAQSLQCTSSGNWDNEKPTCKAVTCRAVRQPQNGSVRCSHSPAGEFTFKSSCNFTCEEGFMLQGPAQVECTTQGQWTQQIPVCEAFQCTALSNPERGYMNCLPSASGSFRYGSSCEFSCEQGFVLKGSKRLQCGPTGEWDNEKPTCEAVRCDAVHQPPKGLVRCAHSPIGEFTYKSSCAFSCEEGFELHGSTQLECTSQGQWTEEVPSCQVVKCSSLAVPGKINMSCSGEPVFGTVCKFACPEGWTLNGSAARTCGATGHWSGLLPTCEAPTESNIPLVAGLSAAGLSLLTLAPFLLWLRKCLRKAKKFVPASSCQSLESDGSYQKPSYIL
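assay system = HUVEC, human umbilical vein endothelial cells | input = 3,000 HUVEC seeded per well | medium = EGM-2 growth medium on 0.1% gelatin-coated wells | dosing = one compound dose added by pin transfer | signal = immunofluorescence imaging | read-out basis = % PE-positive cells | control set = TNF-alpha, DMSO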
C2C12 statin: suppressors of simvastatin-induced myotoxicity in C2C12 myotubes; ATP luminescence, 48 h; scaled: DMSO 0, geranylgeraniol control 100; rescue of ATP level, % at 7.49 µM; hit rate 0.78% among 330,000;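 active = mean ATP rescue above about 67%, or every replicate alone reaching that limit, limit read from the data, passing the limit was not always enough; inconclusive = no clear call, values can overlap the other calls; inactive = mean under the limit and some replicate under it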;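 also: myotubes were challenged with 10 µM simvastatin during compound exposure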
Large screens that a line does not name were inactive; ! = repeats disagree. In the library only some 2.2% were active in any assay of this set; here they are far more common.

Cn1c(=O)c([N+](=O)[O-])c(NCc2ccccc2)c2ccccc21	C2C12 statin 122 (no result: DENV2 CPE rescue, E-selectin induc)
COCC(=O)N1[C@H](CO)[C@H](c2ccccc2C2=CCCC2)[C@@H]1C#N	none (no result: C2C12 statin)
C[C@H]1CN([C@@H](C)CO)C(=O)c2cc(NC(=O)Cc3cn(C)c4ccccc34)ccc2O[C@@H]1CN(C)Cc1ccc(-c2ccccc2)cc1	none
COc1cccc(NC(=O)N(C)C[C@H]2OCc3cn(nn3)CCCC(=O)N([C@H](C)CO)C[C@H]2C)c1	none (no result: DENV2 CPE rescue)
C[C@@H]1CN([C@H](C)CO)C(=O)Cc2cc(NC(=O)Nc3ccc(F)cc3)ccc2O[C@@H]1CN(C)C	none (no result: E-selectin induc)
Cc1ccc(N2/C(=N/c3nc(C)cc(C)n3)NC(=O)CC2C(=O)O)cc1 (configuration not stated)	none (no result: DENV2 CPE rescue, E-selectin induc)
CO[C@H]1CN(C)C(=O)c2cc(NC(=O)C3CCC3)ccc2OC[C@H](C)N(CC2CCCCC2)C[C@H]1C	none
O=C(c1cccnc1)N1C[C@H]2[C@@H](c3ccccc31)[C@H](CO)N2CC1CCCC1	none
CO[C@@H]1CN(C)C(=O)c2ccc(NC(=O)Nc3cccc(F)c3)cc2OC[C@H](C)N(C(=O)Nc2c(C)noc2C)C[C@H]1C	none
CC(C)(C)C(=O)c1c(N)[nH]c(C(=O)c2ccccc2)c1-c1ccc(Br)cc1	none (no result: C2C12 statin)
COC(=O)c1c(CC[C@@H](CO)NC(=O)N[C@H](Cc2ccccc2)Cn2cc(-c3ccccn3)nn2)oc(C(C)=O)c1C(=O)OC	DENV2 CPE rescue 31.0 (no result: E-selectin induc, C2C12 statin)
COc1ccc(C(=O)N/N=C(\C)CC(=O)Nc2ccc(N(C)C)cc2)c(OC)c1	DENV2 CPE rescue 116
COc1ccc(N(Cc2cc3ccccc3[nH]c2=O)S(=O)(=O)c2ccc(C)cc2)cc1	none
Cc1ccc(S(=O)(=O)N2CCN(C(=O)COC(=O)Cc3ccc(Cl)cc3)CC2)c(C)c1	DENV2 CPE rescue 24.6 (no result: E-selectin induc)
CCc1ccc(NC(=O)COc2ccc3c(c2)OCO3)cc1	DENV2 CPE rescue 46.8 (no result: C2C12 statin)
Cc1nn(Cc2ccccc2)c(=O)c2nn(-c3ccc(Cl)cc3)c(C)c12	none (no result: DENV2 CPE rescue, C2C12 statin)
C[C@@H]1CCCCO[C@H](CN(C)C(=O)CCC(F)(F)F)[C@H](C)CN([C@H](C)CO)C(=O)c2cc(NS(=O)(=O)c3cccs3)ccc2O1	DENV2 CPE rescue inconclusive (no result: C2C12 statin)
C[C@H]1CN([C@@H](C)CO)C(=O)Cc2cc(NS(=O)(=O)c3cccs3)ccc2O[C@H]1CN(C)Cc1ccc2c(c1)OCO2	DENV2 CPE rescue 103.8
CN1CCS/C1=C/C=C1/SC(=S)N(Cc2ccccc2)C1=O	none (no result: E-selectin induc, C2C12 statin)
Cc1ccc(C(=O)n2nc(-c3ccco3)nc2N)cc1	C2C12 statin 81 (no result: DENV2 CPE rescue, E-selectin induc)
O=C(C[C@H]1C[C@H]2c3cc(NC(=O)NC4CCCC4)ccc3O[C@H]2[C@H](CO)O1)NCc1cccnc1	none (no result: C2C12 statin)
C[C@@H]1CN([C@@H](C)CO)C(=O)Cc2cc(NC(=O)Nc3ccc(F)cc3)ccc2O[C@@H]1CN(C)Cc1ccc(C(=O)O)cc1	DENV2 CPE rescue inconclusive, E-selectin induc 79.7
C[C@H](CO)N1C[C@H](C)[C@H](CN(C)Cc2ccc(Cl)c(Cl)c2)OCCCC[C@H](C)Oc2ccc(NS(=O)(=O)c3ccc(F)cc3)cc2C1=O	none (no result: C2C12 statin)
C[C@H](CO)N1C[C@H](C)[C@H](CN(C)C(=O)c2ccccn2)Oc2ncc(Br)cc2C1=O	DENV2 CPE rescue 73.2!
O=C1CN(S(=O)(=O)Cc2ccccc2)C[C@@H]2[C@@H](c3ccc(C#Cc4ccc(F)cc4)cc3)[C@H](CO)N12	none (no result: C2C12 statin)
Cc1ccc(CN(C(=O)c2ccco2)C(C(=O)NC2CCCC2)c2ccc(N3CCOCC3)cc2)cc1 (configuration not stated)	C2C12 statin 119 (no result: DENV2 CPE rescue, E-selectin induc)
O=C(Nc1ccc(C(F)(F)F)cc1)N[C@@H]1CC[C@@H](CC(=O)N2CCCCC2)O[C@H]1CO	none
C[C@H]1CN([C@@H](C)CO)C(=O)CCCn2cc(nn2)CO[C@@H]1CN(C)C(=O)c1ccc(N2CCN(C)CC2)cc1	DENV2 CPE rescue 64.4!
C[C@@H]1CCCCO[C@@H](CN(C)Cc2ccccc2)[C@@H](C)CN([C@H](C)CO)C(=O)c2cc(NC(=O)CCC(F)(F)F)ccc2O1	none
COCC(=O)Nc1ccc2c(c1)C(=O)N(C)C[C@H](OC)[C@H](C)CN(C(C)=O)[C@H](C)CO2	none (no result: DENV2 CPE rescue)
CCCC(=O)Nc1ccc2c(c1)C(=O)N(C)C[C@H](OC)[C@@H](C)CN(Cc1ccc(-c3ccccn3)cc1)[C@H](C)CO2	DENV2 CPE rescue 36
C[C@H](CO)N1C[C@H](C)[C@@H](CN(C)C(=O)CCCN(C)C)OCCCC[C@H](C)Oc2ccc(NC(=O)CCCN(C)C)cc2C1=O	DENV2 CPE rescue 84.8 (no result: E-selectin induc, C2C12 statin)
Cc1noc(C)c1NC(=O)N(C)C[C@H]1Oc2ccc(NC(=O)c3ccncc3)cc2CC(=O)N([C@H](C)CO)C[C@H]1C	none (no result: E-selectin induc)
C[C@@H]1CCCCO[C@@H](CN(C)C(=O)Nc2cccc3ccccc23)[C@H](C)CN([C@H](C)CO)C(=O)c2cc(NS(=O)(=O)c3cn(C)cn3)ccc2O1	none (no result: C2C12 statin)
COc1cccc(-c2ccc([C@@H]3[C@@H](CO)N4CCCCN(CC5CC5)C[C@@H]34)cc2)c1	none
CCN1CCN(Cc2ccc(NC(=O)c3ccc(C)c(NC(=O)c4cc(-c5ccc(Br)cc5)n[nH]4)c3)cc2C(F)(F)F)CC1	DENV2 CPE rescue 36
CNC[C@H]1OCCCC[C@H](C)Oc2ccc(NS(C)(=O)=O)cc2C(=O)N([C@H](C)CO)C[C@@H]1C	none
Cc1ccc(CN2C(=O)CSc3ccc(C(=O)NCCN4CCOCC4)cc32)cc1	none (no result: DENV2 CPE rescue, E-selectin induc)
COc1ccc(S(=O)(=O)N2CCCN(CC(=O)Nc3ccccc3F)CC2)cc1	none
CC(C)c1ccccc1OCCCCN1CCCCC1	DENV2 CPE rescue 30 (no result: E-selectin induc)
C[C@@H]1CN([C@@H](C)CO)C(=O)c2cc(/C=C/c3ccccc3)cnc2O[C@@H]1CN(C)Cc1cncnc1	none (no result: C2C12 statin)
CNC[C@@H]1Oc2ccc(NS(=O)(=O)c3cn(C)cn3)cc2C(=O)N([C@@H](C)CO)C[C@H]1C	DENV2 CPE rescue 23
COC(=O)C[C@@H]1CC[C@@H]2[C@H](COC[C@H](O)CN2CCC(F)(F)F)O1	none
C[C@H]1CN([C@@H](C)CO)C(=O)Cc2cc(NC(=O)Cc3cn(C)c4ccccc34)ccc2O[C@@H]1CN(C)Cc1ccc(Cl)c(Cl)c1	C2C12 statin 142.3
N#Cc1ccccc1NC(=O)CSC1=Nc2ccccc2C2CC=NN12 (configuration not stated)	none (no result: DENV2 CPE rescue, E-selectin induc)
Nc1nc(-c2ccco2)nn1C(=O)CCc1ccccc1	C2C12 statin 113 (no result: DENV2 CPE rescue, E-selectin induc)
COc1ccc(S(=O)(=O)N(C)C[C@@H]2Oc3ccc(NC(=O)Nc4ccc5c(c4)OCO5)cc3CC(=O)N([C@@H](C)CO)C[C@H]2C)cc1	DENV2 CPE rescue 31
O=C(CCC(=O)N1CCN(S(=O)(=O)c2ccc(Cl)cc2)CC1)Nc1cccc(Br)c1	C2C12 statin 71.7 (no result: E-selectin induc)
